Data reported in article PMC9444296 (Investigative Radiology, 2022).

Legend:
[1] = biological target: HRH1 (Homo sapiens, UniProt P35367); assay: SAFETYscan E/IC50 assay, HRH1; format: biochemical; details: concentration range 0.005 to 100 μM
In short: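 Contract-laboratory in vitro panel of 78 targets, run in agonist and/or antagonist modes under provider SOPs over 0.005 to 100 μM. Panel formats included enzyme fragment complementation, FLIPR-based cellular assays, kinase binding and enzymatic assays.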

[2] = Plasma stability, dog plasma; format: in vitro ADME; details: 0.5 mM, 37°C, HPLC; for average remaining percentage of intact MT218: n = 2
In short: (§1)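 Test compound at 0.5 mM was incubated in human, rat or dog plasma at 37°C for up to 48 h, with PBS as control. Samples were mixed with methanol, centrifuged, and the intact compound was quantified by analytical reversed-phase (C18) HPLC.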

[3] = biological target: CYP1A2 (Homo sapiens, UniProt P05177); details: 0.01, 0.1, 1, 10, and 100 μM, pooled human liver microsomes 0.5 mg/mL
[4] = biological target: EDB protein fragment (Homo sapiens, UniProt P02751); assay: Binding affinity by surface plasmon resonance; details: read-out: average binding affinity (Kd); SPR, n = 4
In short: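 EDB protein fragment desalted into 10 mM PBS pH 7.4, then amine-coupled to a CM5 chip active cell (25 μg/mL in 10 mM acetate pH 4.5, 3 min at 10 μL/min, about 1500 RU). Both cells were ethanolamine-blocked (pH 8.5, 7 min). Test compound (1.0 mM stock in 0.05% Tween-20/10 mM PBS pH 7.4 running buffer) was injected at varying concentrations for 120 s at 50 μL/min, with 5 min dissociation. Kd came from instrument evaluation software.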

[5] = r1 and r2 relaxivity; format: physicochemical
In short: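 For the 1.4 T conditions, test compound was prepared at 0.125, 0.25, 0.5, 1 and 2 mM in HSA (40 mg/mL), water or PBS. T1 and T2 were measured on a benchtop relaxometer at 37°C.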

[6] = biological target: OAT1 (Homo sapiens, UniProt Q4U2R8); assay: OAT1 inhibition, HEK293 cells; format: in vitro ADME; details: 1, 5, 10, 50, and 100 μM
[7] = system: 78 common biological targets; assay: SAFETYscan 78-target panel; format: biochemical; details: 0.005 to 100 μM
[8] = biological target: MDR1 (Homo sapiens, UniProt P08183); assay: MDR1 inhibition, membrane vesicles; format: in vitro ADME; details: 1, 5, 10, 50, and 100 μM
[9] = biological target: OATP1B1 (Homo sapiens, UniProt Q9Y6L6); assay: OATP1B1 inhibition, HEK293 cells; format: in vitro ADME; details: 1, 5, 10, 50, and 100 μM
[10] = biological target: MATE2K (Homo sapiens, UniProt Q86VL8); assay: MATE2K inhibition, HEK293 cells; format: in vitro ADME; details: 1, 5, 10, 50, and 100 μM
[11] = system: cardiovascular and respiratory system functions; assay: Cardiovascular and respiratory safety pharmacology in conscious beagle dogs; format: in vivo, dog; details: single IV 0.07, 0.21, or 0.70 mmol/kg
In short: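 GLP study in 9 conscious beagle dogs (4 M, 5 F) given a single IV dose of saline or 0.07, 0.21 or 0.70 mmol/kg, at 3.5 mL/kg. Recorded within 1 h predose and at 0.5, 1, 2, 4 and 24 h: ECG (HR, PR, QRS, QT/QTcF, QRS voltage, STe, rhythm, waveform), systolic/diastolic/mean blood pressure, respiratory frequency and tidal volume.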

[12] = biological target: MATE1 (Homo sapiens, UniProt Q96FL8); assay: MATE1 inhibition, HEK293 cells; format: in vitro ADME; details: 1, 5, 10, 50, and 100 μM
[13] = Plasma stability, human plasma; format: in vitro ADME; details: 0.5 mM, 37°C, HPLC; for average remaining percentage of intact MT218: n = 2
In short: as §1

[14] = system: bone marrow of ICR mice; assay: Micronucleus assay in ICR mice; format: in vivo, mouse; details: ICR mice, 1.39, 0.70, and 0.35 mmol/kg/d for 2 days
In short: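 Male ICR mice, 32 in total, were dosed once daily for 2 days: vehicle, 500 or 1000 mg/kg/d (6 per group) or 2000 mg/kg/d (8 mice). Cyclophosphamide monohydrate served as positive control. Bone marrow was collected about 22.5 h after the final dose and scored for micronuclei and for polychromatic to total erythrocytes.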

[15] = system: CNS functions; assay: CNS safety pharmacology; format: in vivo, rat; details: SD rats, single IV 0.1, 0.3, and 1.0 mmol/kg, functional observational battery
In short: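 GLP study in SD rats, 5/sex/group, given a single IV dose of 0, 0.1, 0.3 or 1 mmol/kg. A functional observational battery was run at 0.25, 0.75, 1.5 and 4 h post-dose: home-cage, hand-held and open-field observations, responses to stimuli, forelimb grip strength and body temperature.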

[16] = biological target: OCT2 (Homo sapiens, UniProt O15244); assay: OCT2 inhibition, HEK293 cells; format: in vitro ADME; details: 1, 5, 10, 50, and 100 μM
[17] = biological target: BCRP (Homo sapiens, UniProt Q9UNQ0); assay: BCRP inhibition, membrane vesicles; format: in vitro ADME; details: 1, 5, 10, 50, and 100 μM
Chain of BCRP (Q9UNQ0 whole entry): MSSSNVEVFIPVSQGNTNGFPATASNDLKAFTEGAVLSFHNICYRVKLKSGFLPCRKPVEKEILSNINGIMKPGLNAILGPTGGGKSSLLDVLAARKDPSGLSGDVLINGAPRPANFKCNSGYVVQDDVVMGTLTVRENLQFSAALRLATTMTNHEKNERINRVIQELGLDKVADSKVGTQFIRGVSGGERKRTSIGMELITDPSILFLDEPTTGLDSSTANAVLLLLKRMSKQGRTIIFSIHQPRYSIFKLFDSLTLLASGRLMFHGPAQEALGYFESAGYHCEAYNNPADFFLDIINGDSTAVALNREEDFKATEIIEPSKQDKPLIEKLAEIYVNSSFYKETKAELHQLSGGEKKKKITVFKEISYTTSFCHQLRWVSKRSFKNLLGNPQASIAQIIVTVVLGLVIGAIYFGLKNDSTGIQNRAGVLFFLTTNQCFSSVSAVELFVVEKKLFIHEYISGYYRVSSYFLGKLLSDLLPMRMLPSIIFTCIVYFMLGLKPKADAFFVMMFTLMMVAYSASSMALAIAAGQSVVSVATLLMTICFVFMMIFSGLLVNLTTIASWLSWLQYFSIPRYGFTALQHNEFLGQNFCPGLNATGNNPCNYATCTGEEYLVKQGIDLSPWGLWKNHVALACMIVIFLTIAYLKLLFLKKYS

Chain of OAT1 (Q4U2R8 whole entry): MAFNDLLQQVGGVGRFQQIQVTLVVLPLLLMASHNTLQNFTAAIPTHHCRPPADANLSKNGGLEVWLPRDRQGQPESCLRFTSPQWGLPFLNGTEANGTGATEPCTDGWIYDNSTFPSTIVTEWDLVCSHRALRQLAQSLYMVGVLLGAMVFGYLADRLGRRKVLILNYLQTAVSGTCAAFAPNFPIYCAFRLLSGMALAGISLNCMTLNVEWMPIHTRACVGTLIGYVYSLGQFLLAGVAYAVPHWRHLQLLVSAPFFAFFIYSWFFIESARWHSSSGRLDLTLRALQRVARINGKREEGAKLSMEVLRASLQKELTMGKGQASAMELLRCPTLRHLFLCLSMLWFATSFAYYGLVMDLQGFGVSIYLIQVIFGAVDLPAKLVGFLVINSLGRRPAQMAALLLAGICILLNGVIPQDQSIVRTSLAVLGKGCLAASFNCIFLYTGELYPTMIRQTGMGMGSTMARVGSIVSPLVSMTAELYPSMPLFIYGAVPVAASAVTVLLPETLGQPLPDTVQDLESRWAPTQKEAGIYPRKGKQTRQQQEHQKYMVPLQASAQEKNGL
Chain of OATP1B1 (Q9Y6L6 whole entry): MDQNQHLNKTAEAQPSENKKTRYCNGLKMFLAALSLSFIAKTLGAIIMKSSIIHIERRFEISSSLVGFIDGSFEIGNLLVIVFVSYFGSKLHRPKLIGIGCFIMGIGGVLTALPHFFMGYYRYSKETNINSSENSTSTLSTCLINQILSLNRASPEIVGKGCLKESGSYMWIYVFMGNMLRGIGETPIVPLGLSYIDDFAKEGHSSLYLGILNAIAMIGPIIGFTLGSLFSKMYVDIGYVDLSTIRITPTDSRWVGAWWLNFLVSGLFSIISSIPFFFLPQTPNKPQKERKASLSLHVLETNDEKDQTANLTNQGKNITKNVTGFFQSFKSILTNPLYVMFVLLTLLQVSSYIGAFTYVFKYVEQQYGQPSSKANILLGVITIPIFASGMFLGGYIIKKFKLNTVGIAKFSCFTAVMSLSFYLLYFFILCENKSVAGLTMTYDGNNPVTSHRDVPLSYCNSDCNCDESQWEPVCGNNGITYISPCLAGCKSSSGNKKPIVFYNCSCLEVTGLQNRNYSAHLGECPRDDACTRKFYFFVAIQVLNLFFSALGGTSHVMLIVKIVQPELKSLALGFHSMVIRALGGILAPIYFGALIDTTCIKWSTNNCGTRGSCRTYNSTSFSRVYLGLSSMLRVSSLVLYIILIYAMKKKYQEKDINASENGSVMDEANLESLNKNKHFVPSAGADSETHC
Chain of MATE1 (Q96FL8 whole entry): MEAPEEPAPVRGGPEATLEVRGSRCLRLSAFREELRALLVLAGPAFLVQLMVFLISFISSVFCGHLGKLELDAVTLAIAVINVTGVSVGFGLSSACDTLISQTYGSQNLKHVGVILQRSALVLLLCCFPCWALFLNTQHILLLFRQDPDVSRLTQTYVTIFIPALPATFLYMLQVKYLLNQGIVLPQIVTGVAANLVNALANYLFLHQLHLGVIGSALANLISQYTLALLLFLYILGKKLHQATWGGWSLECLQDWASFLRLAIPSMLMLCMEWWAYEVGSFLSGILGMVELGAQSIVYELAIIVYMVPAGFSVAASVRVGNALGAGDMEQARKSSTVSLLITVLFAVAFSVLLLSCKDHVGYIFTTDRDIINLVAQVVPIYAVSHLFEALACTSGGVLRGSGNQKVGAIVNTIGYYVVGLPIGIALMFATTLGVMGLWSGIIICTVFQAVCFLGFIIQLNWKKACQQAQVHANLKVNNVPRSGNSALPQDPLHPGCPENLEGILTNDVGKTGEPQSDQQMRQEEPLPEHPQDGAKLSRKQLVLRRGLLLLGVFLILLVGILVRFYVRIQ
Chain of CYP1A2 (P05177 whole entry, the tested form may be a part): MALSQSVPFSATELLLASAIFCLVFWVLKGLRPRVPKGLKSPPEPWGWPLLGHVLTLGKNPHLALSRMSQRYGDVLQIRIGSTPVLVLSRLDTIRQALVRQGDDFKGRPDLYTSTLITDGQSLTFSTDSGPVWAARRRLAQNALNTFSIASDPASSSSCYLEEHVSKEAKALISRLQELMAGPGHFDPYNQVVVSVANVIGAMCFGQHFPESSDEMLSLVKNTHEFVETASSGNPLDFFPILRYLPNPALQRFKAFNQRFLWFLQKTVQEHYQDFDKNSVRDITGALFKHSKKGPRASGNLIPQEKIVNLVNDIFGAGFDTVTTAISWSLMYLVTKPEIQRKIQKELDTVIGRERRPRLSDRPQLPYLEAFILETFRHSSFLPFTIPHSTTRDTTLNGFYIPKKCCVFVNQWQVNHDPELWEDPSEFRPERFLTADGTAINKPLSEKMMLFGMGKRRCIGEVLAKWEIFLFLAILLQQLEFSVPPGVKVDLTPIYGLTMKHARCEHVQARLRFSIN
Chain of OCT2 (O15244 whole entry): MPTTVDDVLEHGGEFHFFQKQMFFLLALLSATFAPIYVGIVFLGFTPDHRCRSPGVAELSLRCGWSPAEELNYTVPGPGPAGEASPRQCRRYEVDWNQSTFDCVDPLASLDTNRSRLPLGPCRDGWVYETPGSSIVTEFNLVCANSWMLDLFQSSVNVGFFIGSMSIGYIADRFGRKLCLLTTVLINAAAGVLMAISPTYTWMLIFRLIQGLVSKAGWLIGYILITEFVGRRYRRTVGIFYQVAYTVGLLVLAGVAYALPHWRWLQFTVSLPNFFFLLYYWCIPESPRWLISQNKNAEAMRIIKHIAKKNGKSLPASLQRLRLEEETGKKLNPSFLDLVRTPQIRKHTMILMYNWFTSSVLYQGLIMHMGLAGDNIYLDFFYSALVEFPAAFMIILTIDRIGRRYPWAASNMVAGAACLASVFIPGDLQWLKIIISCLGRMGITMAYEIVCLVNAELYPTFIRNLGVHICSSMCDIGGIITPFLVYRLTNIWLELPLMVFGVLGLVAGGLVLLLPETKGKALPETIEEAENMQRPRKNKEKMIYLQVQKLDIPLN
Chain of MATE2K (Q86VL8 1-566 isoform Q86VL8-3): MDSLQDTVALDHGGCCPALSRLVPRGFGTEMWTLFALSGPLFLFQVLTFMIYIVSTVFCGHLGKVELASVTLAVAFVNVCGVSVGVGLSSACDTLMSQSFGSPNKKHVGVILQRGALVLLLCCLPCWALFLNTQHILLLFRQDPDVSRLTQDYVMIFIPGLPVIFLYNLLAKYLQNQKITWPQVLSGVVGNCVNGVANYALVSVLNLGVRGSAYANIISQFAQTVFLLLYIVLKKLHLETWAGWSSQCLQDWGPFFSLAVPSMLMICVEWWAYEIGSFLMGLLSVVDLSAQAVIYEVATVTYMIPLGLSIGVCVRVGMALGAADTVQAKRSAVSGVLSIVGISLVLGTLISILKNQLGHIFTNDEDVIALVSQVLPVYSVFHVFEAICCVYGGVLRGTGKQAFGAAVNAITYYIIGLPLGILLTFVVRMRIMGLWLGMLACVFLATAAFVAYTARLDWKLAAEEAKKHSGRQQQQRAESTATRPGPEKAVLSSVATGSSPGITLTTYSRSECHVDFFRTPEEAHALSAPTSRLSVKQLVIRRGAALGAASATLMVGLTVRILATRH
Chain of EDB protein fragment (P02751 1271-1359 limits assumed): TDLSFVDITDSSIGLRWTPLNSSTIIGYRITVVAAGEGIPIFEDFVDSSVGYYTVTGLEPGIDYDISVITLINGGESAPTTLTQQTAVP
Chain of HRH1 (P35367 whole entry, the tested form may be a part): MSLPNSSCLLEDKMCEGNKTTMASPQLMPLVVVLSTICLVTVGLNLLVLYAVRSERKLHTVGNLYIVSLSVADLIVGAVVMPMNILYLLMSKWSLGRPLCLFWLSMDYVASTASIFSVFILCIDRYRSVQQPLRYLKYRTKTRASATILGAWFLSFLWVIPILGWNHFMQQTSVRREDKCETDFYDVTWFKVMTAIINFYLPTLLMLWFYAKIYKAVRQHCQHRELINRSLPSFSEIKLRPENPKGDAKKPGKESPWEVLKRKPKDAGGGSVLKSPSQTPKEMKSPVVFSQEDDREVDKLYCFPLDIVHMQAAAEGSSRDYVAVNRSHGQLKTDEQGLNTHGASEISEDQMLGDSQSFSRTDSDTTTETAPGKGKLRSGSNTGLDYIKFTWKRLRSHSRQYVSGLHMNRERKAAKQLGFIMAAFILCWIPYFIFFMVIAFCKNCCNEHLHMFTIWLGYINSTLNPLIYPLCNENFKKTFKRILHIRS

Substance: ZD2-N3-Gd(HP-DO3A) [MT218]
- inhibition rate [1]: 17.77%
- average remaining percentage of intact MT218 ([2]; 1 h): 89.19%
- average remaining percentage of intact MT218 ([2]; 3 h): 71.45%
- average remaining percentage of intact MT218 ([2]; 6 h): 47.81%
- average remaining percentage of intact MT218 ([2]; 28 h): 11.23%
- average remaining percentage of intact MT218 ([2]; 48 h): 5.38%
- enzymatic degradation half-life (t1/2) [2]: 5.85 h
- inhibition of CYP1A2 activity [3]: did not inhibit
- Kd [4]: 3.45 µM
- r1 Relaxivity ([5]; 1.4 T, HSA aqueous solution (40 mg/mL), 37°C): 6.54 mM⁻¹ s⁻¹
- r1 Relaxivity ([5]; 1.4 T, PBS, 37°C): 6.58 mM⁻¹ s⁻¹
- r1 Relaxivity ([5]; 3.0 T, H2O, MRS 3000 scanner): 6.25 (H2O) mM^−1 s^−1
- r1 Relaxivity ([5]; 3.0 T, PBS): 6.16 mM⁻¹ s⁻¹
- inhibition of OAT1 transporter activity [6]: no inhibition potential
- target-specific secondary pharmacologic activity [7]: did not exhibit any notable target-specific secondary pharmacologic activity
- inhibition of MDR1 transporter activity [8]: no inhibition potential
- inhibition of OATP1B1 transporter activity [9]: no inhibition potential
- inhibition of MATE2K transporter activity [10]: no inhibition potential
- effect on ECG, blood pressure and respiratory function parameters [11]: no MT218-related effect
- inhibition of MATE1 transporter activity [12]: no inhibition potential
- average remaining percentage of intact MT218 ([13]; 1 h): 83.47%
- average remaining percentage of intact MT218 ([13]; 3 h): 48.79%
- average remaining percentage of intact MT218 ([13]; 6 h): 12.87%
- average remaining percentage of intact MT218 ([13]; 28 h): 5.21%
- average remaining percentage of intact MT218 ([13]; 48 h): 3.97%
- enzymatic degradation half-life (t1/2) [13]: 2.63 h
- incidence of micronuclei vs vehicle control [14]: no significant increase
- ratio of polychromatic erythrocytes to total erythrocytes [14]: no significant decrease
- effect on parameters of CNS function [15]: No MT218-related effect
- inhibition of OCT2 transporter activity [16]: no inhibition potential
- inhibition of BCRP transporter activity [17]: no inhibition potential
